# A selection: hits, their analogues and other compounds. The true share with any hit is near 1.6%.
# SR-BI uptake up: activators of SR-BI mediated DiI-HDL uptake, primary screen, ldlA[mSR-BI] CHO cells, DiI fluorescence | activation, % at 12.5 µM | 3 h; 100 = double the neutral-control signal | 0.096% of 320,000 active;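 active = mean replicate activation of at least 60% and every replicate at or above 60%; inconclusive = mean or all-replicate condition met, but not both; inactive = mean below 60% and not all replicates reaching 60%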
#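 Test system: SR-BI-overexpressing, LDLR-lacking CHO cells; Also added: labelled HDL, 10 µg/mL; Measured by: bottom-read cell fluorescence after medium removal, ex 550/em 595 nm; Timing: 3 h uptake period with compound, 37 °C; Buffer or medium: F12, 0.5% BSA, 25 mM HEPES; Doses: single compound concentration, delivered by pin transfer.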
# NOD2 RIPK2 PPI: NOD2-RIPK2 binding disruptors in cells, primary screen, fluorescence, CHO cells, BLA complementation | Receptor-interacting serine/threonine-protein kinase 2 (Homo sapiens), O43353 | CCF4 ratio | inhibition, % at 4.98 µM | AID 624267, 2012 | 0.38% of 360,000 active; in the data active = inhibition above about 21%
# SR-BI DiI inh: inhibitors of SR-BI mediated HDL lipid uptake, primary screen, ldlA[mSR-BI] cells, fluorescence, single point | Scavenger receptor class B member 1 (Mus musculus), Q61009 | ldlA[mSR-BI] CHO cells, DiI-HDL uptake fluorescence, 3 h | inhibition, % at 12.5 µM | 0.96% of 320,000 active | AID 488896, 2010;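 active = mean replicate inhibition of at least 70% and a set share of replicates each scoring 70 or more; inconclusive = meets just one of the two criteria; inactive = fails both criteria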
# Lipid droplet: inhibitors of hepatocyte lipid droplet formation, primary screen, imaging, high-throughput imaging, BODIPY stain; AML12 mouse hepatocytes, oleate lipid droplets; inhibition, % at 6.5 µM; 0.4% of 240,000 active;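 active = lipid droplet intensity inhibited by at least 50%, with more than 500 cells counted; inconclusive = wells with under 300 cells, treated as cytotoxic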
#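 material = mouse AML12 hepatocyte cell line, fixed after treatment | also added = 100 µM oleic acid challenge | doses = compound at 6.5 µM only | schedule = overnight exposure | technique = Image-based BODIPY and DAPI two-channel analysis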
# TLR4 MyD88 comp: inhibitors of TLR4-MyD88 association in cells, primary screen, cell-based, HeLa CL3-4, BLA complementation, FRET ratio; 0.18% of 200,000 active; HeLa CL3-4 TLR4/MyD88 BLA complementation; Toll-like receptor 4 (Homo sapiens) + Myeloid differentiation primary response protein …; inhibition, % at 8.4 µM; in the data active = inhibition above about 25%
# TLR9-MyD88 inh: inhibitors of TLR9-MyD88 association in cells, primary screen, cell-based, CHO, BLA complementation, fluorescence. Toll-like receptor 9 (Homo sapiens) + Myeloid differentiation primary response protein …. CCF4 FRET ratio. inhibition, % at 4.98 µM. 0.21% of 340,000 active. AID 504734, 2011;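 active = inhibition above the mean over all tested compounds plus 3 SD, cut at about 21% in these data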
# Numbers stand for hits; 0 = inactive; ? = inconclusive; - = no result shown.
SMILES,SR-BI uptake up,NOD2 RIPK2 PPI,SR-BI DiI inh,Lipid droplet,TLR4 MyD88 comp,TLR9-MyD88 inh
CCOc1ccccc1NC(=O)c1cc(-c2cc(OC)c(OC)c(OC)c2)nc2ccccc12,0,0,72.0,0,-,0
CC(=O)Nc1cccc(/C(C)=N/NC(N)=S)c1,0,0,82,0,0,0
COc1cc(NC(C)=O)ccc1NC(=O)c1cc2ccccc2o1,0,0,0,-,-,0
Cc1ccc(Nc2cc(C)nn2-c2nc(C)cc(=O)[nH]2)cc1,0,53.1,0,-,0,41.1
COc1cc(/C=N/Nc2nc(Nc3ccccc3)nc(-n3nc(C)cc3C)n2)cc(OC)c1OC,0,0,0,0,0,0
COc1ccc(-c2csc(NC(=O)CSc3nnc(Nc4ccccc4C)s3)n2)cc1,0,0,0,?,0,0
Cc1sc2ncnc(N/N=C/c3ccccc3O)c2c1C,0,0,116.4,0,0,0
O=C(CCN1C(=O)c2cccc3cccc(c23)C1=O)N1CCN(Cc2ccc3c(c2)OCO3)CC1,0,0,74.3,-,0,0
O=C(COc1ccccc1)Nc1nc(-c2ccc(S(=O)(=O)N3CCOCC3)cc2)cs1,0,0,0,-,0,0
COCCSc1nc(N)c(NC(=O)c2ccco2)c(=O)[nH]1,0,0,0,0,-,0
CC(=NNC(=O)CSCC(=O)NN=C(C)c1ccccc1)c1ccccc1,0,0,0,-,-,0
O=[N+]([O-])c1ccc(O)c(-c2nc(-c3ccccc3)c(-c3cccs3)[nH]2)c1,0,0,84,-,0,0
NC(=S)N/N=C\c1ccc(-c2cccc(Cl)c2Cl)o1,0,0,78.5,0,0,0
Cc1cc(C(=O)COC(=O)c2ccc(NC(=O)CC#N)cc2)c(C)n1C1CC1,0,0,79.2,-,-,0
CCOC(=O)N1CCN(C(=O)CSc2ccc3nnc(CCNC(=O)c4ccc(OC)cc4)n3n2)CC1,-,0,-,0,0,0
O=C(Nc1cccc2c1CCCC2)C1CCCN(S(=O)(=O)c2cccc3nonc23)C1 (stereo unspecified),0,0,0,0,0,0
COc1cccc(C(=O)Nc2ccc(NC(=O)c3ccco3)nc2)c1,0,0,0,-,0,0
CCCCOC(=O)c1ccc(NC(=O)/C=C/c2cccs2)cc1,0,0,0,65,0,0
COC1=CC(=O)c2ccccc2C1=O,0,0,0,-,-,0
COC(C/C=C/C(=O)COCc1ccccc1)OC,0,0,0,0,-,0
COc1cc(NC(=O)c2ccc(Br)o2)ccc1NC(=O)c1ccccc1Cl,0,0,83.1,0,0,0
COC(=O)c1cccc(Oc2nc(N3CCOCC3)nc(N3CCOCC3)n2)c1,-,-,-,-,0,-
CCOc1ccc(NC(=O)CSc2nc3ccccc3nc2N2CC(C)OC(C)C2)cc1 (stereo unspecified),0,0,0,0,-,0
O=C(CSc1nnc(CNC(=O)c2ccc(F)cc2)o1)NCC1CCCO1 (stereo unspecified),0,0,0,0,-,0
COc1cc(-c2cc(-c3ccc(O)cc3)nc(N)c2C#N)ccc1O,0,0,84.5,0,0,0
SMILES,SR-BI uptake up,NOD2 RIPK2 PPI,SR-BI DiI inh,Lipid droplet,TLR4 MyD88 comp,TLR9-MyD88 inh
Cc1ccnc(NC(=S)NC(=O)c2ccco2)c1,63.7,0,0,-,0,0
COc1cc2cc(CCOC(=O)c3ccc(C(F)(F)F)cc3)oc(=O)c2cc1OC,0,0,0,-,-,0
CCCn1nnc2ccccc2c1=O,0,0,0,-,0,0
CC(C)CN(C(=O)COC(=O)c1c2c(nc3ccccc13)CCC2)c1c(N)n(Cc2ccccc2)c(=O)[nH]c1=O,0,0,71.9,0,-,0
CC(C)(C)NC(=O)C(=O)NNC(=O)C12CC3CC(CC(C3)C1)C2,111,0,0,-,0,0
Cc1ccc(NC(=O)c2cc(NC(=O)c3ccco3)ccc2N2CCCCC2)cc1,0,0,73,-,0,0
CCC(=O)Nc1ccc(Cl)c(NC(=O)c2ccc(Br)o2)c1,-,0,75.9,0,0,0
CC1=CC(=C(C#N)c2nc3ccccc3s2)C=C(C)N1Cc1ccco1,0,0,109,-,0,0
Cc1ccc(-c2c(C(=O)N/N=C/c3ccc(OC(C)C)cc3)nnn2-c2nonc2N)cc1,0,0,78,0,-,0
CCOC(=O)N1CCC(NC(=S)Nc2ccc3nc(N4CCN(C)CC4)cc(C)c3c2)CC1,112,0,0,0,0,0
C=CC[C@]12C[C@@H](OC)C(=O)C=C1O[C@@H](c1ccc(OC)c(OC)c1)[C@H]2C,0,0,0,-,-,0
Cc1ccccc1S(=O)(=O)N1C(c2ccc(Cl)c(Cl)c2)CC=C(C(=O)O)C1c1cccc(Br)c1 (stereo unspecified),-,0,-,-,-,-
CCCN1C(=O)/C(=C\C=C2/C=CN(CC)c3ccccc32)SC1=S,0,0,146.1,0,0,0
COc1ccc(NC(=O)NNC(=O)c2ccc3ccccc3c2O)cc1OC,0,0,115,0,-,0
COc1ccc(NS(=O)(=O)c2ccc(O)c(NC(=O)c3cc4c(C)nn(-c5ccc(F)cc5)c4s3)c2)cc1,0,0,77,0,0,0
CCOc1ccc(/C=C2/C(=N)N3OC(C)=CC3=NC2=O)cc1OC,86,0,0,0,0,0
CCOc1ccc(OCCn2nnc3ccccc3c2=O)cc1,152,0,0,0,0,0
O=C(COC(=O)c1cc([N+](=O)[O-])ccc1Cl)NC1CCCC1,0,0,0,0,-,0
C[C@H](NC(=O)[C@@H]1CCCN1C(=O)[C@@H]1CCCN1C(=O)OC(C)(C)C)c1ccccc1,-,0,-,-,-,-
Brc1ccc(/C=N/Nc2nc3ccccc3o2)cc1,0,0,0,-,-,0
C=CCOC(=O)C1=C[C@@H](c2ccc(Br)cc2)C[C@@H](OCc2ccc(CO)cc2)O1,0,0,0,0,0,0
Cc1ccc(NC(=O)CSCC(=O)N(C)Cc2c(F)cccc2Cl)cc1,-,0,-,-,-,0
CN(CC(=O)NCc1cccc(F)c1)C(=O)c1ccco1,0,0,0,-,0,0

# Screening results from PubChem.
